Assay results from ChEMBL document CHEMBL5661979, “Pharmacological inhibition of BMK1 suppresses tumor growth through promyelocytic leukemia protein” (Cancer Cell, 2010).

Key:
[1] = target: Phosphatidylinositol 3-kinase catalytic subunit type 3 (Homo sapiens, UniProt Q8NEB9); experiment: Inhibition of PIK3C3 in human HeLa cells lysate pre incubated for 15 mins followed by ATP acyl phosphate probe addition and measured after 10 mins by LC-MS/MS analysis; assay type: subcellular
[2] = target: Cyclin-dependent kinase 9 (Homo sapiens, UniProt P50750); experiment: Inhibition of CDK9 in human HeLa cells lysate pre incubated for 15 mins followed by ADP acyl phosphate probe addition and measured after 10 mins by LC-MS/MS analysis; assay type: subcellular
Summary of the method: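 KiNativ profiling in HeLa lysate (5 mg/mL total protein). Lysate incubated 15 min with inhibitor at 50, 10, 2, 0.8 or 0 μM. ATP or ADP acylphosphate probe then added (5 μM final) and reacted 10 min. Reaction stopped with urea and analysed by targeted MS, using up to four fragment ions per kinase peptide-probe conjugate. % inhibition taken against untreated lysate. Run in duplicate.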

[3] = target: Serine/threonine-protein kinase Nek8 (Homo sapiens, UniProt Q86SG6); experiment: Inhibition of NEK8 in human HeLa cells lysate pre incubated for 15 mins followed by ADP acyl phosphate probe addition and measured after 10 mins by LC-MS/MS analysis; assay type: subcellular
[4] = target: T1, Dual specificity mitogen-activated protein kinase kinase 6 (Homo sapiens) (UniProt P52564); experiment: Inhibition of MAP2K6 in human HeLa cells lysate at 50 uM pre incubated for 15 mins followed by ADP acyl phosphate probe addition and measured after 10 mins by LC-MS/MS analysis relative to control; assay type: subcellular; conditions: time 25.0 min
T1 sequence (whole entry): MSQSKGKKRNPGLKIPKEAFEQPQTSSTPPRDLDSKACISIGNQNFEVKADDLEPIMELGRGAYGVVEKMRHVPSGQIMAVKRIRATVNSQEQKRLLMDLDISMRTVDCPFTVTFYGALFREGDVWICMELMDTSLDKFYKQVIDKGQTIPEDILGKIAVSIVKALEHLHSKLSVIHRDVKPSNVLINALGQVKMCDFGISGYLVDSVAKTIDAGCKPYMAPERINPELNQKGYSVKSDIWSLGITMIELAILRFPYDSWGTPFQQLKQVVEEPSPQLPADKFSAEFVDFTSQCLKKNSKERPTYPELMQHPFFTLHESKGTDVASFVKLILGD

[5] = target: T2, Serine/threonine-protein kinase ULK3 (Homo sapiens) (UniProt Q6PHR2); experiment: Inhibition of ULK3 in human HeLa cells lysate at 10 uM pre incubated for 15 mins followed by ADP acyl phosphate probe addition and measured after 10 mins by LC-MS/MS analysis relative to control; assay type: subcellular; conditions: time 25.0 min
T2 sequence (whole entry): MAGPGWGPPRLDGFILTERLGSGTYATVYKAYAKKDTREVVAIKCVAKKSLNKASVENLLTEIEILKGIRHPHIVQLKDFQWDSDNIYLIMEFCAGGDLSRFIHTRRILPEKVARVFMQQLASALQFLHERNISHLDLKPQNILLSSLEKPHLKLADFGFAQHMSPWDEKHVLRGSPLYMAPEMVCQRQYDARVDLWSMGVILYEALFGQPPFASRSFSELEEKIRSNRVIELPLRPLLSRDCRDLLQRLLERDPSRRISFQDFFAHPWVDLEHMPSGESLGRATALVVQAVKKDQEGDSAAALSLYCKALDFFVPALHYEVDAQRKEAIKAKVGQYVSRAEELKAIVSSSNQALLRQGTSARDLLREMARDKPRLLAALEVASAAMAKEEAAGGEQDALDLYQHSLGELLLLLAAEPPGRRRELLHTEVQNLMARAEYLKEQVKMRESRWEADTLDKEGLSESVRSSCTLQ

[6] = target: Serine/threonine-protein kinase B-raf (Homo sapiens, UniProt P15056); experiment: Inhibition of BRAF in human HeLa cells lysate at 50 uM pre incubated for 15 mins followed by ATP acyl phosphate probe addition and measured after 10 mins by LC-MS/MS analysis relative to control; assay type: subcellular; conditions: time 25.0 min
Summary of the method: (§1)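 KiNativ-type profiling in HeLa lysate (5 mg/mL total protein). Lysate preincubated 15 min with inhibitor at 50, 10, 2, 0.8 or 0 μM, then ATP or ADP acylphosphate probe added (5 μM final) for 10 min. Reaction stopped with urea and analysed by targeted MS, using up to four fragment ions per kinase peptide-probe conjugate. % inhibition calculated against untreated lysate. Duplicate reactions.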

[7] = target: T3, Phosphatidylinositol 5-phosphate 4-kinase type-2 alpha (Homo sapiens) (UniProt P48426); experiment: Inhibition of PIP5K2A in human HeLa cells lysate at 50 uM pre incubated for 15 mins followed by ATP acyl phosphate probe addition and measured after 10 mins by LC-MS/MS analysis relative to control; assay type: subcellular; conditions: time 25.0 min
T3 sequence (whole entry): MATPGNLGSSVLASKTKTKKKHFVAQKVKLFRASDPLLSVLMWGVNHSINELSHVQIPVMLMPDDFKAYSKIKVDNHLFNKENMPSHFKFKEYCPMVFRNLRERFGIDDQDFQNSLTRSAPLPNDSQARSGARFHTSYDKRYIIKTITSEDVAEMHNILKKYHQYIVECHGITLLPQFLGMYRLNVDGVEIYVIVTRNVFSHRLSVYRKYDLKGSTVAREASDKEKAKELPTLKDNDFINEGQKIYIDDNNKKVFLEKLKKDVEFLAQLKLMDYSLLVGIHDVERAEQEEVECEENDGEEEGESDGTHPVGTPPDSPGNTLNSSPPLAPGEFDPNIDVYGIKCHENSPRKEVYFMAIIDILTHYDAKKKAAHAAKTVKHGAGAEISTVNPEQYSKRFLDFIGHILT

[8] = target: T4, Aurora kinase A (Homo sapiens) (UniProt O14965); experiment: Inhibition of AurA in human HeLa cells lysate at 10 uM pre incubated for 15 mins followed by ATP acyl phosphate probe addition and measured after 10 mins by LC-MS/MS analysis relative to control; assay type: subcellular; conditions: time 25.0 min; summary of the method: as §1
T4 sequence (whole entry): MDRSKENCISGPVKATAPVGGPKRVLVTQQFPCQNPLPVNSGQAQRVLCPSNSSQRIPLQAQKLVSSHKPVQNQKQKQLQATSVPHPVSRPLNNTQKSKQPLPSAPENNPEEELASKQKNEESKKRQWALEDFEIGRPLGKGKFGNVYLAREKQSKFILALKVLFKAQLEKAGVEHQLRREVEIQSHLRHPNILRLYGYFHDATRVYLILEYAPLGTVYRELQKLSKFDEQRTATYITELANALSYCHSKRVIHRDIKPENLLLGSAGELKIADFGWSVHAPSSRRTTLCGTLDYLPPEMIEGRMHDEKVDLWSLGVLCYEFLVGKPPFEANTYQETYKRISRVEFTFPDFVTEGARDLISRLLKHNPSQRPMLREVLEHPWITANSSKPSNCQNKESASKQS

[9] = target: Serine/threonine-protein kinase 24 (Homo sapiens, UniProt Q9Y6E0); experiment: Inhibition of MST3 in human HeLa cells lysate at 2 uM pre incubated for 15 mins followed by ATP acyl phosphate probe addition and measured after 10 mins by LC-MS/MS analysis relative to control; assay type: subcellular; conditions: time 25.0 min
[10] = Plasma concentration in Sprague-Dawley rat at 2 mg/kg, po measured after 30 mins by LC-MS/MS analysis; assay type: ADME, organism-based

Sequence of Phosphatidylinositol 3-kinase catalytic subunit type 3 (Q8NEB9 whole entry): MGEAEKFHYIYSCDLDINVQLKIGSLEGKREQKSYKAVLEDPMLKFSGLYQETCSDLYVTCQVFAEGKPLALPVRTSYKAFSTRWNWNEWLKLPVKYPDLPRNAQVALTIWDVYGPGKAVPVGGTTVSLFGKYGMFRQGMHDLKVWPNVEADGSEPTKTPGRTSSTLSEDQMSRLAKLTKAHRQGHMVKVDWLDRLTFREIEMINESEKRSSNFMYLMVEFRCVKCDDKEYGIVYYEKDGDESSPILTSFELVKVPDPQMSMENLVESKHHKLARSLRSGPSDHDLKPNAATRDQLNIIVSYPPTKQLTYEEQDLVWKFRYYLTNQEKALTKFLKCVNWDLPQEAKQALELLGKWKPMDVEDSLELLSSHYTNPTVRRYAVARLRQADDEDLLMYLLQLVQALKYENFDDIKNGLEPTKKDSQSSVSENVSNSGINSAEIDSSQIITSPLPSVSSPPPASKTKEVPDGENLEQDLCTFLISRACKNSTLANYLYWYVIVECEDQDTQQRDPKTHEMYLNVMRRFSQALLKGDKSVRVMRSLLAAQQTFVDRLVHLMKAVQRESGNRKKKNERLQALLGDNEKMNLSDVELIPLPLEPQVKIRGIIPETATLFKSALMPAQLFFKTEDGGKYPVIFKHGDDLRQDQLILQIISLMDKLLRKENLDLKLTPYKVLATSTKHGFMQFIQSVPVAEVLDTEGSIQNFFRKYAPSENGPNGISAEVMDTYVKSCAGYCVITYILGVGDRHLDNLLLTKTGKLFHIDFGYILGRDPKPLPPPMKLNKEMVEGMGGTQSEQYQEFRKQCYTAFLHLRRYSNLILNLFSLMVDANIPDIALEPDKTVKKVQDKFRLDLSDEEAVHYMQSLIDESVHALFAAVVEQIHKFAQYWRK
Sequence of Cyclin-dependent kinase 9 (P50750 whole entry, the tested form may be a part): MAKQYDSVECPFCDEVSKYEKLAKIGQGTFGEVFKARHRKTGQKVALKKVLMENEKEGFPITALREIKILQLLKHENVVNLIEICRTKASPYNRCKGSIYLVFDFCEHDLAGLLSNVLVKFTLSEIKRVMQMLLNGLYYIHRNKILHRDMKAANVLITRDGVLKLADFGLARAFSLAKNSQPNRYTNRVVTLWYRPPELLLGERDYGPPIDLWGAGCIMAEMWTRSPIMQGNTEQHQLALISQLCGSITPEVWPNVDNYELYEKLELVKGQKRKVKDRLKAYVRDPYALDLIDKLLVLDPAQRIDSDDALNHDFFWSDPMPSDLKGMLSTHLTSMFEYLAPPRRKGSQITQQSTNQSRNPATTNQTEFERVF
Sequence of Serine/threonine-protein kinase 24 (Q9Y6E0 whole entry, looked up): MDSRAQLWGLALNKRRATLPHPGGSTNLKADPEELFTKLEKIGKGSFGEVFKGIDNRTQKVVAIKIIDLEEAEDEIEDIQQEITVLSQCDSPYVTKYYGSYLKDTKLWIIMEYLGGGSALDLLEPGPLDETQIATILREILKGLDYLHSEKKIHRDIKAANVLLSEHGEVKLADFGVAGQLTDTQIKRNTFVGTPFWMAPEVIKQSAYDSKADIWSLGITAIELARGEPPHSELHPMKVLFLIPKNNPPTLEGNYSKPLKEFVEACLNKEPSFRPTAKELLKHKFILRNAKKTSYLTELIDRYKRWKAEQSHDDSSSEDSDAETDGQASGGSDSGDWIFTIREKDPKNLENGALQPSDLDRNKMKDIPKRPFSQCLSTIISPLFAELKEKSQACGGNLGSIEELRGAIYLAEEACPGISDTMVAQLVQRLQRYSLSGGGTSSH
Sequence of Serine/threonine-protein kinase Nek8 (Q86SG6 whole entry): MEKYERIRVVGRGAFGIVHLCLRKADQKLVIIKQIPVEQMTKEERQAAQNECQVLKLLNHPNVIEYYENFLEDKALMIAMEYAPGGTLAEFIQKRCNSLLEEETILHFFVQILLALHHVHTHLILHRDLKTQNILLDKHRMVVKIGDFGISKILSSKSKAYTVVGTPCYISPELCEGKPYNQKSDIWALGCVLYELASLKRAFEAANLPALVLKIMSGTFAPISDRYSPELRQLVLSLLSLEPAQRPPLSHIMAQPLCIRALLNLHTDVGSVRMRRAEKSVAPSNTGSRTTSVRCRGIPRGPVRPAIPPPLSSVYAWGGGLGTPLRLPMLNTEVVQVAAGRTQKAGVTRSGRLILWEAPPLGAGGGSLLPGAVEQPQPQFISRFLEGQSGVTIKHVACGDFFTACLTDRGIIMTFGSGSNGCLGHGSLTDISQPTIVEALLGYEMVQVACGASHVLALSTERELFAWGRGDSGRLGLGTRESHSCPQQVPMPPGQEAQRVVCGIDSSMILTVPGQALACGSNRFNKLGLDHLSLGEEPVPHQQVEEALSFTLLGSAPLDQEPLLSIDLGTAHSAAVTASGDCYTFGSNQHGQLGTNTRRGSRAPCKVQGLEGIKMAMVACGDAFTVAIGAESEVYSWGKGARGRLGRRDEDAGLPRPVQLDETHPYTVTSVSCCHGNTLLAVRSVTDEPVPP
Sequence of Serine/threonine-protein kinase B-raf (P15056 whole entry, the tested form may be a part): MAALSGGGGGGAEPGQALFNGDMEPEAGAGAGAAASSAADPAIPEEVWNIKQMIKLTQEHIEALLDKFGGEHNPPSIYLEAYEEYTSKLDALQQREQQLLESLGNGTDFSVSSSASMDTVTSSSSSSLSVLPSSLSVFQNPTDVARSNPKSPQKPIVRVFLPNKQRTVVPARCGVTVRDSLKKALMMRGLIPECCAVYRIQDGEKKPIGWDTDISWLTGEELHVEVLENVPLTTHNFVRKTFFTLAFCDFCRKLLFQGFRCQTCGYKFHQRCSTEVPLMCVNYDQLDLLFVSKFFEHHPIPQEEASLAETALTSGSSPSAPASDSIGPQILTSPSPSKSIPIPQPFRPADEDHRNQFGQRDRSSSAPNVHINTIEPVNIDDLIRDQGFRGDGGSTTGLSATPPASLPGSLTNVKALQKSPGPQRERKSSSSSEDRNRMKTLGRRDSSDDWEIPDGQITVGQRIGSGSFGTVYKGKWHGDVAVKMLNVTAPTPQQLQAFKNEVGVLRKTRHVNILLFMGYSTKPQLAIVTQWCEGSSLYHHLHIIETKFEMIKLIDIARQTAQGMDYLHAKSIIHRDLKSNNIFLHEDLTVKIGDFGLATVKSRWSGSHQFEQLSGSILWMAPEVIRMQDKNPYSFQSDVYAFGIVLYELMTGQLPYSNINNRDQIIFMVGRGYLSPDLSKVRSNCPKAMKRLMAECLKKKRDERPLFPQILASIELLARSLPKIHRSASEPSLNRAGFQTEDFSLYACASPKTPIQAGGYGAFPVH

With CCOc1cc(N2CCC(O)CC2)ccc1Nc1ncc2c(n1)N(C)c1ccccc1C(=O)N2C as the compound, how does the IC50 [1] read?
The IC50 was over 50 µM.

What about the IC50 [2] of the same compound?
Its IC50 is over 50 µM.

And the IC50 [3]?
Its IC50 is over 50 µM.

And the inhibition [4]?
Its inhibition is 9.1%.

And the inhibition [5]?
The inhibition was 1.2%.

And the inhibition [6]?
Its inhibition is 8%.

What about the inhibition [7] of the same compound?
The inhibition was 1%.

What about the inhibition [8] of the same compound?
Its inhibition is 2.3%.

And the inhibition [9]?
The inhibition was -3.8%.

What about the concentration at 0.5 h [10] of the same compound?
Its concentration at 0.5 h is about 500 nM.
